In general, pIC50 refers to the IC50 on a negative log10 scale, so that one unit is a factor of ten.

Molecules are shown by their SMILES. pIC50: −log10 of the molar value. The source made the active and inactive calls. The rule behind the calls is not given here. Non-standard residues stand in square brackets, D forms with d. Residues, ends and D or L forms follow the SMILES beside them. *: point of attachment. Asu = N[C@@H](CCCCCC(=O)O)C(=O)O; NH(2-NH2-phenyl) = Nc1ccccc1N*

The nature of experiment [1]: Inhibition of Eimeria tenella HDAC1 assessed as [3H]acetate release by scintillation counting.
Experiment [2] addresses Histone deacetylase (Homo sapiens) (UniProt Q13547+O15379+Q9UBN7+Q92769+Q9UQL6+Q8WUI4+Q9BY41+Q96DB2+P56524+Q9UKV0+Q969S8). The experiment can be described thus: Inhibition of HDAC in human GM15850 cells assessed as effect on histone H3 acetylation at 20 uM after 48 hrs by Western blot analysis. The experiment is classed as cell-based. A digest of the protocol:
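Human lymphoblastoid line GM15850 exposed to compound at 20 µM for 48 h; endogenous histone H3 acetylation judged by western blot.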
Background: Immunoblotting shows a protein as a band on a membrane.

The next experiment deals with Histone deacetylase 1 (Homo sapiens, UniProt Q13547). The experiment can be described thus: Inhibition of human recombinant HDAC1. A digest of the protocol:
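Enzyme source: recombinant human HDAC1. IC50 reported as mean of two experiments with standard error.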

The target in a further experiment is Histone deacetylase 3 (Homo sapiens, UniProt O15379). The experiment in a line: Inhibition of human recombinant HDAC3. A digest of the protocol:
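Recombinant human HDAC1 or HDAC3 enzyme inhibition assay. IC50 values are means of two experiments, with standard error reported.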

The species named for another experiment is Homo sapiens. The experiment in a line: Selectivity ratio of IC50 for human recombinant HDAC1 to IC50 for human recombinant HDAC3.

Histone deacetylase 1, sequence (Q13547 whole entry): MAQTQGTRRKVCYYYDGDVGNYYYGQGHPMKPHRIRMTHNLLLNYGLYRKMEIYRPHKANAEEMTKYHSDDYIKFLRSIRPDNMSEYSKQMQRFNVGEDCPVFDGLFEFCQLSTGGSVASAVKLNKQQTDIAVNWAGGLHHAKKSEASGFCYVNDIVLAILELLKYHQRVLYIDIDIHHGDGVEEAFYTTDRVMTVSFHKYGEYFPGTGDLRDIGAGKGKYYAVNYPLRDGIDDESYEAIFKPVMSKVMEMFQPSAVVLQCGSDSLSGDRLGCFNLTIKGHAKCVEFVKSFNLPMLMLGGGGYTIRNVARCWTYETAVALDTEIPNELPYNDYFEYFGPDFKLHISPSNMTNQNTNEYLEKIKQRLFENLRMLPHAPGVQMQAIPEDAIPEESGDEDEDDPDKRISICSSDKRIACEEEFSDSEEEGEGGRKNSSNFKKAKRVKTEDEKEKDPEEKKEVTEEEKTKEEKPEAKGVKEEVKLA
Histone deacetylase 3, sequence (O15379 whole entry): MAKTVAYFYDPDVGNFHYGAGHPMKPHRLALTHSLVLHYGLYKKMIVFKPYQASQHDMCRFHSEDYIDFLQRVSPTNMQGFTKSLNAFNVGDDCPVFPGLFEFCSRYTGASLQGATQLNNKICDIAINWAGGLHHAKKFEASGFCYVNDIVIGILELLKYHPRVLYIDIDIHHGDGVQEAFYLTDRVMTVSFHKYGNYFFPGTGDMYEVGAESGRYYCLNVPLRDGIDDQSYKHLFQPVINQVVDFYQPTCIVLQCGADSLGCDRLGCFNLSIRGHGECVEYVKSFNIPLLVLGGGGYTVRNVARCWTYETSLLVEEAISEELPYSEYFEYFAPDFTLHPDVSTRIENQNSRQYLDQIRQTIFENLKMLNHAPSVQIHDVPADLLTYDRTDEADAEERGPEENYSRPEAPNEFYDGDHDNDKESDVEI

Regarding `CCC(=O)CCCCC[C@@H]1NC(=O)[C@H]2CCCCN2C(=O)[C@H]([C@@H](C)CC)NC(=O)[C@H](Cc2cn(OC)c3ccccc23)NC1=O` [APICIDIN], the pIC50 in experiment [1] is 8.40.
Regarding `N=C(N)NCCC[C@@H]1NC(=O)CNC(=O)[C@H](CCCCCC(=O)Nc2ccccc2N)NC(=O)CNC1=O` (cyclo([Asu](NH(2-NH2-phenyl))GRG)), the outcome in experiment [2] was Active.
Take `Nc1ccccc1NC(=O)CCCCC[C@H](NC(=O)[C@H]1CCCN1C(=O)[C@@H](N)Cc1ccccc1)C(=O)N[C@@H](Cc1ccccc1)C(=O)O`: the pIC50 was 4.07 at Histone deacetylase 1 and 4.57 at Histone deacetylase 3.
The like results for `Nc1ccccc1NC(=O)CCCCC[C@@H]1NC(=O)[C@H]2CCCN2C(=O)[C@H](Cc2ccccc2)NC(=O)[C@H](Cc2ccccc2)NC1=O` were, in that order, 4.69 and 5.25.
As for `N=C(N)NCCC[C@H](N)C(=O)NCC(=O)N[C@@H](CCCCCC(=O)Nc1ccccc1N)C(=O)Nc1ccccc1N`, the negative-log IC50 (pIC50) at Histone deacetylase 1 is 5.33; on Histone deacetylase 3, 5.89. In addition, the outcome in experiment [2] was Active.
Regarding `Cc1ccc(C(=O)NCC(=O)NCCC(=O)Nc2ccccc2N)cc1`, the figures for the pIC50 on Histone deacetylase 1 and on Histone deacetylase 3 were 4.08 and 5.37, respectively. For the same compound, the result in experiment [2] was Active. Moreover, in the experiment filed under Homo sapiens, the Ratio IC50 was 19.
Regarding `Nc1ccccc1NC(=O)CCCCC[C@H](NC(=O)[C@@H]1CCCN1C(=O)[C@@H](N)Cc1ccccc1)C(=O)Nc1ccccc1N`, the pIC50 was 5.14 on Histone deacetylase 1 and 5.47 on Histone deacetylase 3.
In the case of `Cc1ccc(C(=O)N[C@@H](CCCN=C(N)N)C(=O)NCCC(=O)Nc2ccccc2N)cc1`, the pIC50 at Histone deacetylase 1 is 5.04; at Histone deacetylase 3 it was 5.66.
